Tested on: MS2 coat protein
Assay: apparent Kd, MS2 coat protein; higher = weaker binding; RNA-MaP array; FMN 200 µM where present
Outline: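 On Illumina sequencing-chip clusters, designs were transcribed by stalled E. coli RNA polymerase and titrated with SNAP-549-labelled MS2 coat protein (0.7 or 1.5 nM, doubling to 3 µM), without and then with constant ligand, in 100 mM Tris-HCl pH 7.5, 80 mM KCl, 4 mM MgCl2, BSA, DTT, yeast tRNA and Tween-20. Apparent Kd is the median of filtered per-cluster curve fits to green signal normalised to red-channel RNA signal and control-cluster median Fmax.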

[1] = designed as: OFF switch for flavin mononucleotide, no ligand
[2] = ligand present: flavin mononucleotide, designed as: OFF switch for flavin mononucleotide
[3] = designed as: ON switch for flavin mononucleotide, no ligand
[4] = ligand present: flavin mononucleotide, designed as: ON switch for flavin mononucleotide

Row | Sequence | apparent Kd [1] | apparent Kd [2] | apparent Kd [3] | apparent Kd [4]
1 | UGAUCUAUGUAGAAGGCCCAUAUCUAUAUUUAGGGAGGAUAUACAUGAGGAUCACCCAUGUGUAGAGCUGGUGGACUGGUCAGC | 92.8 nM | 234 nM | – | –
2 | GGUCGUCACAUAUACAUGAGGAUCACCCAUGUCAAAAGACAUGAGGAUAUGGAUAAUAAUAUAAACCAGAAGGCAUGGACGACC | – | – | 961 nM | 59.6 nM
3 | GGAGCCGGCACCGAGGAUAUUCAUAUUAAAACAUGAGGAUCACCCAUGUACCGCAGAAGCGGUUGGGAGAAGGCGGAUCGGCUCG | – | – | 691 nM | 42.1 nM
4 | UUCUUCAGGUCAGGAUAUGCACAAGUUCAACGAGCAGAAGGGACAUGAGGAUCACCCAUGUAAAGGGCACCGGCUAACGUUCGA | 258 nM | 182 nM | – | –
5 | AGUGUCAUCGAGAAGGCCUCAACAUGAGGAUCACCCAUGUUGCAAAAUGGGAGGAUAUCGAAAAUACAGCUACGUUUCGUAGCA | – | – | 21.9 nM | 5.3 nM
6 | CGGGCUGCCAGAGGAUAAUGGACAUGAGGAUCACCCAUGUGUCAGGAUAUGGGUUUCACAUGGACUCAGAAGGGACCAGCCCAA | – | – | 101 nM | 24.9 nM
7 | CUUGUGUUAGGAUAUGCGCCCUGAAGUGGCAGGGCCAGAGAGCAGAAGGGACAUGAGGAUCACCCAUGUGUGAC | 84.3 nM | 127 nM | – | –
8 | AAAAAACAUGAGGAUCACCCAUGUAAAAAAAUGGGAGGAUAUACAAAAACGAAAGUCAAAGUAGAAGGCCUGAAAA | – | – | 119 nM | 25.6 nM
9 | ACAUAAAUUCGAGGAUAUCGGUGAUAUAAUUUACGAGAAGGCGAUAAAUGUUAUAAACUUAUAGACAUGAGGAUCACCCAUGUA | – | – | 35.1 nM | 32.5 nM
10 | GUUCUUCCUGUAAGGAUAUCCAUGUAUCAAAGUAUGGAGAAGGUACAUGAGGAUCACCCAUGUCACCCGCGUUA | 22.8 nM | 49.6 nM | – | –
11 | UGUCGGAGGAGAGGAUAUUACAUGAGGAUCACCCAUGUAUGAACCAAUAGCUGGAAACAGCAAUGUAAGAAGGCUGCUCCGACA | 8.17 nM | 81.4 nM | – | –
12 | AUGGAUAUCACAGGAUAUGCCAGGGAUACCCUGGCAGAAGGGUGAUCCAUCCUAUGUAAAUACAUGAGGAUCACCCAUGUGUCC | – | – | 51.7 nM | 43.6 nM
13 | CGCUACGUUUCGUAGCAGUGUCAUCGAGAAGGCCCUGACAUGAGGAUCACCCAUGUUCCAAAAUGGGAGGAUAUCGAUGAUACA | – | – | 4.89 nM | 4.99 nM
14 | ACGGCAGUCAGAGGAUAUGGUUACAUGAGGAUCACCCAUGUCAAGGGUCUAAUUAAGUAUAACUACUAGAAGGCUGAAGGCCUA | 154 nM | 113 nM | – | –
15 | AAAAGGUCAGGAUAUCGGCGCGGUUGGGAGGCAGGUCCGCGCGAGAAGGGACAUGAGGAUCACCCAUGUUAAAA | 29.2 nM | 32.4 nM | – | –
16 | UAUUUAAGAGGAUAUACAUGAGGAUCACCCAUGUAUAUUAAUAUACAUGAUUUUUUAUGUAGAAGGCUUGGGUA | 25.5 nM | 58.4 nM | – | –
17 | UUUAUGUCAGGAUAUGAGUAGUAGAACAAUAGUACUACUACUCAGAAGGGACAUGAGGAUCACCCAUGUUCCUC | 18.2 nM | 98.8 nM | – | –
18 | GGUACUCAAAGAGUACUUGGUCGAACAUGAGGAUCACCCAUGUAGGAUAUGCGAAGCAAGAAGUAGCAGAAGGGCGUGUGCAGC | 12.8 nM | 11.6 nM | – | –
19 | ACCAGGGAUUCAGGAUAUAUUAGCCGAGGCCGCGUAGAAGGGAAAUCCUGACAUGAGGAUCACCCAUGUCGACCCGCCUUCCUA | – | – | 47.6 nM | 46.8 nM
20 | UAUUUACGAGGAUAUCGUUUUUUUCACAUGAGGAUCACCCAUGUUGUUUAUGUUGCGUUGCGAGAAGGCGUUUGUU | 31.1 nM | 23 nM | – | –
21 | UUUACAUGAGGAUCACCCAUGUCUUGCAAGAUGAGUUCUGGUGAGGAUAUACAUGGUAAAGAACUGUAGAAGGCACUGGGUACA | – | – | 432 nM | 430 nM
22 | UUAUAUAGAGUGAGGAUAUGCUGGUCCUUGGAUCAGCAGAAGGCACAUGAGGAUCACCCAUGUAAUAUAUUAUU | 22 nM | 38.2 nM | – | –
23 | GUGUAGAGAGGAUAUACAUGAGGAUCACCCAUGUGAAUAAGAUAGAAUAAGAUAAAGUGUAGAAGGUUUAGUGU | 43 nM | 34.2 nM | – | –
24 | AAAUAAAGUACCUAGAUAUCCUCACAUGAGGAUCACCCAUGUCAGGAUAUUUGUCCUAAAAGGACAGAGAAGGGACAAGGUAUA | 5.52 nM | 9.72 nM | – | –
25 | UUGCCUCAGAACAUGAGGAUCACCCAUGUGCUGCGGGCAACGUAGGAUAUGAUGGUAUUAUACCGUCAGAAGGAUGAUGGUACU | – | – | 5.59 nM | 5.2 nM
26 | UUGGACGACGUAGGAUAUGUAGGAUAUUCCUACAUGAGGAUCACCCAUGUUGACAUGGAAGAAGGACAGAAGGACGAUGUCCAU | – | – | 261 nM | 5.57 nM
27 | CUUAUUAAACAAGGAUAUCAUUUGUGUACAAGUUUUACAUGAGGAUCACCCAUGUUAAAUGGUUUUGAGAAGGUGUUUAGAACU | – | – | 58.4 nM | 31.5 nM
28 | GUACCUCAAGUGAGGAUAUGUCAUUACCGGUGAAGAUAGAAGGCACAUGAGGAUCACCCAUGUGUGGCUCCGUC | 23.5 nM | 95.8 nM | – | –

From the EternaBench riboswitch data
